This excerpt belongs to a sample that is enriched for hits.
T cruzi growth-1 – T. cruzi proliferation inhibition | T. cruzi beta-gal in NIH3T3, GalScreen luminescence, 90 h | inhibition, % at 8.34 µM | 5.9% of 77,000 active;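 active = mean inhibition above about 93%, with at least 55% of replicates each passing it, limit read from the data, passing the limit was not always enough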
IDH1 mut inh – blocks human IDH1 R132H reductase activity; O75874; diaphorase/resazurin fluorescence, 60 min; inhibition, % at 10 µM; 0.18% of 70,000 active; in the data active = inhibition above about 34%;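 note: 0% = DMSO and 100% = no enzyme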
Target sequence (O75874 whole entry R132H): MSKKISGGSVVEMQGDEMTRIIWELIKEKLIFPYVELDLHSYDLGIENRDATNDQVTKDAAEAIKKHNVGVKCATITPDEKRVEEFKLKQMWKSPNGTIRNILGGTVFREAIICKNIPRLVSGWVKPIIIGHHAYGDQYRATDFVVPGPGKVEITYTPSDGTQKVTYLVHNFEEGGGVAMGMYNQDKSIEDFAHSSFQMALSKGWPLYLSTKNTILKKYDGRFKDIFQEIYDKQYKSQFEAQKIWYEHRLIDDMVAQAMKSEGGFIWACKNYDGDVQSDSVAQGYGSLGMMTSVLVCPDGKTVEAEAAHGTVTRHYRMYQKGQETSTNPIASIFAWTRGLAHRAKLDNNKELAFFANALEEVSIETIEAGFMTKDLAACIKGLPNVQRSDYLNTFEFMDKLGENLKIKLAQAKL
GASC1 inh – KDM4C (human) demethylase inhibition; inhibition, % at 12.5 µM; 0.15% of 96,000 active; GST-KDM4C 2-372, H3K9me3 peptide, LANCE TR-FRET;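 active = mean replicate inhibition above about 25%, with at least 55% of replicates also reaching it, limit read from the data, passing the limit was not always enough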
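Test system – GST-tagged GASC-1 (JMJD2C) catalytic fragment, aa 2-372 · Medium – HEPES buffer, pH 7.5, plus ascorbate · Reagent – H3K9me3 peptide with Fe(II)/2OG · Compound – one test concentration per compound · Timing – 30 min reaction, 60 min detection, RT · Technique – TR-FRET with Eu antibody and ULight streptavidin, EDTA stop · Read-out basis – inhibition from TR-FRET ratio decrease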
T cruzi growth-2 – blocks T. cruzi growth in NIH3T3 host cells; shares compounds with T cruzi growth-1; T. cruzi beta-gal in NIH3T3, GalScreen luminescence, 90 h; inhibition, % at 8.35 µM; 72% of 5,600 active;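 active = mean replicate inhibition above about 95% and at least 55% of replicates individually reaching it, limit read from the data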
T cruzi growth-3 – blocks T. cruzi growth in NIH3T3 host cells | inhibition, % at 2.09 µM | shares compounds with T cruzi growth-1 | AID 651740 | T. cruzi beta-gal in NIH3T3, GalScreen luminescence, 90 h | 21% of 5,600 active;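 active = mean inhibition above about 95%, with at least 55% of replicates also reaching it, limit read from the data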;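 note: plate controls were neutral control median for no effect and positive control median for full effect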
NIH3T3 tox – kills mouse NIH/3T3 fibroblasts. shares compounds with T cruzi growth-1. NIH/3T3 viability, CellTiter-Glo ATP luminescence, 90 h. cytotoxicity (signal decrease), % at 8.35 µM. 14% of 5,600 active;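 active = mean signal decrease across replicates above about 35% based on untreated-well scatter, with enough replicates individually passing, limit read from the data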;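 note: 0% = median of neutral control wells and 100% = median of positive control wells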
NIH3T3 tox 2 – cytotoxicity in mouse NIH/3T3 fibroblasts | shares compounds with T cruzi growth-1 | inhibition, % at 24.9 µM | NIH/3T3 viability, CellTiter-Glo ATP luminescence, 90 h | 56% of 5,600 active;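 active = mean loss of cell viability signal at or above a set limit, and enough replicates individually reaching it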;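 note: 0% = median of neutral control wells and 100% = median of positive control wells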
An asterisk follows results filed as active.

For C[C@H](CO)N1C[C@H](C)[C@H](CN(C)S(=O)(=O)c2ccccc2)OCCCC[C@H](C)Oc2ccc(NC(=O)Cc3ccccc3)cc2C1=O the results were IDH1 mut inh 0 and GASC1 inh -1.
`CC(C)CC#Cc1ccc2c(c1)O[C@@H](CN(C)C(=O)Nc1ccccc1)[C@H](C)CN([C@H](C)CO)S2(=O)=O` gave T cruzi growth-1 121*, IDH1 mut inh 8, GASC1 inh 1, T cruzi growth-2 108*, T cruzi growth-3 93, NIH3T3 tox 23 and NIH3T3 tox 2 88*.
C[C@@H]1CCCCO[C@@H](CN(C)C(=O)Nc2ccc(C(F)(F)F)cc2)[C@H](C)CN([C@H](C)CO)C(=O)c2cc(NC(=O)Nc3ccc(F)cc3)ccc2O1 was read as T cruzi growth-1 95, IDH1 mut inh -1 and GASC1 inh -1.
`Nc1nc(N)nc(-c2cc(Cl)ccc2Cl)n1` gave IDH1 mut inh 1.
Screening C[C@@H]1CN([C@H](C)CO)C(=O)c2cccc(NC(=O)CCCCCC(=O)Nc3ccccc3N)c2O[C@H]1CN(C)Cc1ccc(Cl)c(Cl)c1 returned IDH1 mut inh 0 and GASC1 inh 1.
`COCC(=O)Nc1ccc2c(c1)C(=O)N(C)C[C@@H](OC)[C@H](C)CN(Cc1ccncc1)[C@H](C)CO2` gave T cruzi growth-1 -43, IDH1 mut inh 0 and GASC1 inh 0.
`Cc1ccc2nsnc2c1S(=O)(=O)NC(C)c1ccccc1` (configuration not stated) gave IDH1 mut inh 0.
`C/C=C/c1ccc2c(c1)O[C@@H](CN(C)Cc1cncnc1)[C@@H](C)CN([C@@H](C)CO)S2(=O)=O` gave IDH1 mut inh 0 and GASC1 inh 15.
`O=C(C[C@H]1C[C@@H]2c3cc(NC(=O)CC4CC4)ccc3O[C@@H]2[C@H](CO)O1)NCc1ccc(-c2ccccc2)cc1` gave T cruzi growth-1 104*, IDH1 mut inh 0, GASC1 inh 0, T cruzi growth-2 112*, T cruzi growth-3 56, NIH3T3 tox 11 and NIH3T3 tox 2 -3.
`C[C@@H]1CCCCO[C@H](CN(C)C(=O)Nc2ccc3c(c2)OCO3)[C@H](C)CN([C@@H](C)CO)C(=O)c2cc(NS(=O)(=O)c3ccc(Cl)cc3)ccc2O1` gave T cruzi growth-1 inconclusive, T cruzi growth-2 102*, T cruzi growth-3 36, NIH3T3 tox -7 and NIH3T3 tox 2 -16.
`CO[C@H](CN(C)C(=O)c1cnccn1)[C@H](C)CN([C@@H](C)CO)S(=O)(=O)c1ccc(C)cc1` gave T cruzi growth-1 8, IDH1 mut inh 0 and GASC1 inh 0.
For O=C(NC1CCCC1)N1CCCCN2[C@H](C1)[C@H](c1ccc(/C=C/c3ccccc3)cc1)[C@@H]2CO the results were T cruzi growth-1 104*, GASC1 inh -2, T cruzi growth-2 104*, T cruzi growth-3 78, NIH3T3 tox 3 and NIH3T3 tox 2 105*.
COc1ccc2c3c([nH]c2c1)[C@@H](CO)N(C(=O)Nc1c(C)noc1C)CC31CN(CC2CCCCC2)C1 was read as GASC1 inh -1.
O=C(C[C@H]1CC[C@H]2[C@@H](COC[C@@H](O)CN2S(=O)(=O)c2ccc(Cl)cc2)O1)NCc1ccc(Cl)c(Cl)c1 was read as T cruzi growth-1 104*, GASC1 inh 1, T cruzi growth-2 100*, T cruzi growth-3 41, NIH3T3 tox 29 and NIH3T3 tox 2 55*.
For O=C(CN1CCOCC1)N1CCCCN2[C@H](C1)[C@H](c1ccc(-c3ccccc3)cc1)[C@@H]2CO the results were T cruzi growth-1 -6 and GASC1 inh 0.

Screens deposited in PubChem BioAssay by Broad Institute.
